Experimental data taken from ChEMBL document CHEMBL1151746, “Antitumor agents 6. Synthesis, structure-activity relationships, and biological evaluation of spiro[imidazolidine-4,3'-thieno[2,3-g]quinoline]-tetraones and spiro[thieno[2,3-g]quinoline-3,5'-[1,2,4]triazinane]-tetraones with potent antiproliferative activity” (J Med Chem, 2008).

Experiments:
[1] = tested on: MT4; test: Antiproliferative activity against human MT4 cells after 96 hrs by MTT assay; format: functional, cell-based
How it was run: (§1)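 Exponentially growing cells in RPMI 1640 with 10% FCS were resuspended at 1 × 10⁵ cells/mL in RPMI containing serial dilutions of compound (DMSO solution at 200 µM, diluted in medium). After 96 h at 37 °C, viability was read by MTT. Growth was taken as % of untreated controls, which grew at least three rounds. IC50 came from linear regression, as the mean of three independent determinations.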

[2] = tested on: HT-29; test: Antiproliferative activity against human HT-29 cells after 96 hrs by MTT assay; format: functional, cell-based
How it was run: (§2)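 Solid-tumor cells in their specific media with 10% FCS were seeded at 5 × 10⁴ cells/mL and left to adhere 16 h. Serially diluted compound was then added (DMSO solution at 200 µM, diluted in medium). MTT viability was read 4 days later. IC50 came from linear regression against untreated controls, which grew at least three rounds, as the mean of three independent determinations.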

[3] = tested on: CCRF-CEM; test: Antiproliferative activity against human CCRF-CEM cells after 96 hrs by MTT assay; format: functional, cell-based; how it was run: as §1
[4] = tested on: CCRF-SB; test: Antiproliferative activity against human CCRF-SB cells after 96 hrs by MTT assay; format: functional, cell-based; how it was run: as §1
[5] = tested on: MCF7; test: Antiproliferative activity against human MCF7 cells after 96 hrs by MTT assay; format: functional, cell-based; conditions: MCF7, 96 h; how it was run: as §2
[6] = tested on: HeLa; test: Antiproliferative activity against human HeLa cells after 96 hrs by MTT assay; format: functional, cell-based; how it was run: as §2
[7] = tested on: ACHN; test: Antiproliferative activity against human ACHN cells after 96 hrs by MTT assay; format: functional, cell-based; how it was run: as §2
[8] = tested on: SF-268; test: Antiproliferative activity against human SF-268 cells after 96 hrs by MTT assay; format: functional, cell-based; conditions: SF-268, 96 h; how it was run: as §2
[9] = tested on: XF498; test: Antiproliferative activity against human XF498 cells after 96 hrs by MTT assay; format: functional, cell-based; conditions: XF498, 96 h; how it was run: as §2
[10] = tested on: MRC5; test: Antiproliferative activity against human MRC5 cells after 96 hrs by MTT assay; format: cell-based; conditions: MRC5, 96 h; how it was run: as §1
[11] = molecular target: DNA topoisomerase 2-alpha (Homo sapiens) (UniProt P11388); test: Inhibition of DNA topoisomerase 2-mediated negatively supercoiled pBR322 relaxation
Sequence of DNA topoisomerase 2-alpha (Homo sapiens) (P11388 whole entry): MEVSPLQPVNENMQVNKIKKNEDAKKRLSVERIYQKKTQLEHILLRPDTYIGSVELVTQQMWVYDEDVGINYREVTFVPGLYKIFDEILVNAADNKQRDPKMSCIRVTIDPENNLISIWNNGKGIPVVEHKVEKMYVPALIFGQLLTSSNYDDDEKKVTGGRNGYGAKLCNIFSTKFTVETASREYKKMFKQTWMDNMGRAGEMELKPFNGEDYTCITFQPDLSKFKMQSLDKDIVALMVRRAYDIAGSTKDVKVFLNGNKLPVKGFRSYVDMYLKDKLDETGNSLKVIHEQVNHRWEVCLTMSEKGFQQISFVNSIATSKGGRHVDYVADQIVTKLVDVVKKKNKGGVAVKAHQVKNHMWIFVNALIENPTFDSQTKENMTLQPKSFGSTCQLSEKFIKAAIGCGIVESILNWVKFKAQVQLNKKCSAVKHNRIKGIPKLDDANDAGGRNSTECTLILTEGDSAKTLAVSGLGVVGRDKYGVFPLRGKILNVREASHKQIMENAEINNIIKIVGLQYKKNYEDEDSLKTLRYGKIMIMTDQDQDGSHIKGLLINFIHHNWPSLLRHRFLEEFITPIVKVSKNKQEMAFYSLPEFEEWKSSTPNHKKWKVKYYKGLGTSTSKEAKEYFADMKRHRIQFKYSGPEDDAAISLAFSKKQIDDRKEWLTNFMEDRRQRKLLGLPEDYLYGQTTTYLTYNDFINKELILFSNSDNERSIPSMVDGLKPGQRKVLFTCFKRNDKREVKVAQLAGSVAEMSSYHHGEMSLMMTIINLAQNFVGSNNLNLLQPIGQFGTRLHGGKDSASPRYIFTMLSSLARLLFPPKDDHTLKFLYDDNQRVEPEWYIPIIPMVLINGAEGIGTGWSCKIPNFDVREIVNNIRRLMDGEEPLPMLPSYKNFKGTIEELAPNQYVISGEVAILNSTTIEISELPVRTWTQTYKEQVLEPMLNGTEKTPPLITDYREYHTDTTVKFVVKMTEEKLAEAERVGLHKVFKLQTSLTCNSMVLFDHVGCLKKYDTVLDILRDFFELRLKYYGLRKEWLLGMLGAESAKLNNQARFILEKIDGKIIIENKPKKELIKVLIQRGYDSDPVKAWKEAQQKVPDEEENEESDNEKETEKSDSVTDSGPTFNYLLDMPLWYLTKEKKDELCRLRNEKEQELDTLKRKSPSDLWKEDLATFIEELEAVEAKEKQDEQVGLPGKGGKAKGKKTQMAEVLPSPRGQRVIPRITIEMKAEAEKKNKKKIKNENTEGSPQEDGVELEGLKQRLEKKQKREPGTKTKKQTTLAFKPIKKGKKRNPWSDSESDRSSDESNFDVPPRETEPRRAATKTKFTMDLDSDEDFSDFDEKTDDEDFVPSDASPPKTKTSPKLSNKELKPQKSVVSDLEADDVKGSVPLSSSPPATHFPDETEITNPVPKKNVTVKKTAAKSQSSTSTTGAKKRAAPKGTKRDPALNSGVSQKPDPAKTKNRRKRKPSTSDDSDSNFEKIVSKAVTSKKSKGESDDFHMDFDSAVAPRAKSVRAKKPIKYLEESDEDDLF

SMILES	IC50 ([2]; Homo sapiens, HT-29, 96 h) [nM]	IC50 [3] [nM]	IC50 [4] [nM]	IC50 [5] [nM]	IC50 [6] [nM]	IC50 [7] [nM]	Activity [11]	IC50 ([2]; ht-29) [nM]	IC50 ([1]; Homo sapiens, MT4, 96 h) [nM]	IC50 [8] [nM]	IC50 [9] [nM]	IC50 [10] [nM]	IC50 ([1]; mt4) [nM]
Cc1ccc(N2NC(=O)NC3(CSC4=C3C(=O)c3ncccc3C4=O)C2=O)cc1 (racemic)	200	70	37	410	210	500			100	2100	3800		
O=C1NN(c2ccc([N+](=O)[O-])cc2)C(=O)C2(CSC3=C2C(=O)c2ncccc2C3=O)N1 (racemic)	1010	2	2	550	610	650			5	3550	4800		
O=C1NN(c2ccccc2)C(=O)C2(CSC3=C2C(=O)c2ncccc2C3=O)N1 (racemic)	550	90	39	150	210	940			150	2200	4550		
O=C1NN(c2ccc(Cl)cc2)C(=O)C2(CSC3=C2C(=O)c2ncccc2C3=O)N1 (racemic)	220	50	51	110	150	360			150	2000	2500		
O=C1C2=C(C(=O)c3ncccc31)C1(CS2)NC(=O)N(c2ccc([N+](=O)[O-])cc2)C1=O (racemic)	250	1	2	350	100	100			8	1520	1030		
O=C1C2=C(C(=O)c3ncccc31)C1(CS2)NC(=O)N(c2ccc(N3CCOCC3)cc2)C1=O (racemic)	750	600	650	750	200	140			800	1980	1700		
COc1ccc(N2NC(=O)NC3(CSC4=C3C(=O)c3ncccc3C4=O)C2=O)cc1 (racemic)	650	35	35	230	150	430			80	2850	3800		
CCCCCc1ccc(N2C(=O)NC3(CSC4=C3C(=O)c3ncccc3C4=O)C2=O)cc1 (racemic)	250	250	150	250	200	250			190	520	830		
O=C1NC(=O)C2(CSC3=C2C(=O)c2ncccc2C3=O)N1 (racemic)		120	150	120	150	80				3100	3120		
O=C1NNC(=O)C2(CSC3=C2C(=O)c2ncccc2C3=O)N1 (racemic)		450	48	1250	980	1050				4820	5000		
O=C1NC(=O)C2(CSC3=C2C(=O)c2ncccc2C3=O)N1 (single isomer, unassigned; (+))	190								130				
O=C1NNC(=O)C2(CSC3=C2C(=O)c2ncccc2C3=O)N1 (single isomer, unassigned; (-))								1600					500
O=C1NNC(=O)C2(CSC3=C2C(=O)c2ncccc2C3=O)N1 (stereo in doubt; (+)-3)	1580								550				
O=C1NC(=O)C2(CSC3=C2C(=O)c2ncccc2C3=O)N1 (stereo in doubt; (-)-2)								180					120
COc1cc([C@@H]2c3cc4c(cc3[C@@H](O[C@@H]3O[C@@H]5CO[C@@H](C)O[C@H]5[C@H](O)[C@H]3O)[C@H]3COC(=O)[C@H]23)OCO4)cc(OC)c1O [ETOPOSIDE]	2500	1200	100	1000	3000	2150			1250	3250	3450	3900	

The remaining molecules from weak to strong by IC50 ([2]; Homo sapiens, HT-29, 96 h), led by results:

IC50 ([2]; Homo sapiens, HT-29, 96 h) [nM]	IC50 [3] [nM]	IC50 [4] [nM]	IC50 [5] [nM]	IC50 [6] [nM]	IC50 [7] [nM]	Activity [11]	IC50 ([2]; ht-29) [nM]	SMILES	IC50 ([1]; Homo sapiens, MT4, 96 h) [nM]	IC50 [8] [nM]	IC50 [9] [nM]	IC50 [10] [nM]	IC50 ([1]; mt4) [nM]
150	200	200	130	100	150			CC(C)(C)c1ccc(N2C(=O)NC3(CSC4=C3C(=O)c3ncccc3C4=O)C2=O)cc1 (racemic)	200	500	850		
50	150	190	70	90	50			CCCCc1ccc(N2C(=O)NC3(CSC4=C3C(=O)c3ncccc3C4=O)C2=O)cc1 (racemic)	200	400	950		
50	20	9	30	50	20			CCN(CC)c1ccc(N2C(=O)NC3(CSC4=C3C(=O)c3ncccc3C4=O)C2=O)cc1 (racemic)	8	960	730		
20	1	1	10	10	90	Dose-dependent effect		CN(C)c1ccc(N2C(=O)NC3(CSC4=C3C(=O)c3ncccc3C4=O)C2=O)cc1 (racemic)	15	950	800	1000	
2	10	10	4	2	4	Dose-dependent effect		O=C1C2=C(C(=O)c3ncccc31)C1(CS2)NC(=O)N(c2ccc(Cl)cc2)C1=O (racemic)	10	580	590	800	
2	2	1	10	10	80			O=C1C2=C(C(=O)c3ncccc31)C1(CS2)NC(=O)N(c2ccncc2)C1=O (racemic)	3	1100	1120		
2	10	30	1	3	21			O=C1C2=C(C(=O)c3ncccc31)C1(CS2)NC(=O)N(c2ccccc2)C1=O (racemic)	25	1700	1510		
2	50	10	50	1	50			COc1ccc(N2C(=O)NC3(CSC4=C3C(=O)c3ncccc3C4=O)C2=O)cc1 (racemic)	70	650	650		
1	20	20	2	2	12			Cc1ccc(N2C(=O)NC3(CSC4=C3C(=O)c3ncccc3C4=O)C2=O)cc1 (racemic)	27	660	1350		
1	10	10	50	5	5			CCc1ccc(N2C(=O)NC3(CSC4=C3C(=O)c3ncccc3C4=O)C2=O)cc1 (racemic)	1	450	1200		
